Structures are written as SMILES.

One experiment has as its target Protease (Human immunodeficiency virus 1, UniProt Q9YQ12). Put plainly: Inhibition of HIV1 protease.
The subject of experiment [1] is Human immunodeficiency virus 1. Put plainly: Antiviral activity against HIV1 LAI in human MT2 cells assessed as inhibition of virus-induced cytopathic effect. The settings on record: Human immunodeficiency virus 1, LAI. It is filed as functional, organism-based.
Experiment [2] relates to Human immunodeficiency virus 1. Put plainly: Antiviral activity against multidrug-resistant HIV1 with protease L10I, K14R, R41K, M46L, I54V, L63P, A71V, V82A, L90M, I93L mutation in phytohemagglutininin-activated PBMC assessed as inhibition of p24Gag protein production. The class given is functional, organism-based. Summed up: (§1)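 Clinical HIV-1 isolates (ERS104pre as wild-type reference; multidrug-resistant isolates with the listed protease substitutions relative to consensus type B) were tested in phytohemagglutinin-activated human peripheral blood mononuclear cells. The endpoint was inhibition of p24Gag protein production, and IC50 was determined in triplicate.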

Experiment [3] relates to Human immunodeficiency virus 1. The experiment is described as follows: Antiviral activity against multidrug-resistant HIV1 with protease L10I, K43T, M46L, I54V, L63P, A71V, V82A, L90M, Q92K mutation in phytohemagglutininin-activated PBMC assessed as inhibition of p24G protein production. It is filed as functional, organism-based. An outline of the steps: as §1
Experiment [4] concerns Human immunodeficiency virus 1. Put plainly: Antiviral activity against multidrug-resistant HIV1 with protease L10I, L24I, I33F, E35D, M36I, N37S, M46L, I54V, R57K, I62V, L63P, A71V, G73S, V82A mutation in phytohemagglutininin-activated PBMC assessed as inhibition of p24G protein production. It is filed as functional, organism-based. Summed up: as §1
Experiment [5] concerns Human immunodeficiency virus 1. Put plainly: Antiviral activity against multidrug-resistant HIV1 with protease L10I, K14R, L33I, M36I, M46I, F53I, K55R, I62V, L63P, A71V, G73S, V82A, L90M, I93L mutation in phytohemagglutininin-activated PBMC assessed as inhibition of p24G protein production. It is filed as functional, organism-based. An outline of the steps:
as §1

In experiment [6] the test system is Human immunodeficiency virus 1. The experiment is described as follows: Antiviral activity against multidrug-resistant HIV1 with protease L10I, V11I, T12E, I15V, L19I, R41K, M46L, L63P, A71T, V82A, L90M mutation in phytohemagglutininin-activated PBMC assessed as inhibition of p24G protein production. The class given is functional, organism-based. Summed up:
as §1

Experiment [7] deals with Human immunodeficiency virus 1. Put plainly: Antiviral activity against multidrug-resistant HIV1/C with protease mutation in phytohemagglutininin-activated PBMC assessed as inhibition of p24G protein production. The class given is functional, organism-based.
Experiment [8] has as its system Human immunodeficiency virus 1. Put plainly: Antiviral activity against multidrug-resistant HIV1/A with protease mutation in phytohemagglutininin-activated PBMC assessed as inhibition of p24G protein production. The class given is functional, organism-based.
For experiment [9], the system named is Human immunodeficiency virus 1. Put plainly: Antiviral activity against HIV1 ERS104 with protease L63P mutation in phytohemagglutininin-activated PBMC assessed as inhibition of p24G protein production. The class given is functional, organism-based. Summed up:
as §1

The mark [10] stands for this setting: read-out: ID50 (the source's name).

Sequence of Protease (Q9YQ12 whole entry): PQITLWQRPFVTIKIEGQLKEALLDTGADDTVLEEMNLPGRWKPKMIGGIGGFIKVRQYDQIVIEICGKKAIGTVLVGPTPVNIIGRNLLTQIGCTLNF

The molecule `COc1ccc(S(=O)(=O)N(CC(C)C)C[C@@H](O)[C@H](Cc2ccccc2)NC(=O)OC2COCCOCOCCOC2)cc1` displayed a Ki on Protease of 6.3 nM. Moreover, in experiment [1] (read-out: IC50), the IC50 was greater than 1000 nM.

As for `COc1ccc(S(=O)(=O)N(CC(C)C)C[C@@H](O)[C@H](Cc2ccccc2)NC(=O)O[C@@H]2CCCCOC2)cc1`, at Protease, the Ki was determined as 0.81 nM.

At Protease, `COc1ccc(S(=O)(=O)N(CC(C)C)C[C@@H](O)[C@H](Cc2ccccc2)NC(=O)OC2COCCOCCOC2)cc1` had a Ki of 16 nM.

Turning to `COc1ccc(S(=O)(=O)N(CC(C)C)C[C@@H](O)[C@H](Cc2ccccc2)NC(=O)OC2CCCCCC2)cc1`, the affinity on Protease corresponds to a Ki of 27 nM.

Regarding `COc1ccc(S(=O)(=O)N(CC(C)C)C[C@@H](O)[C@H](Cc2ccccc2)NC(=O)OC2COCOC2)cc1`, the affinity at Protease, expressed as Ki, was 0.041 nM. For the same molecule, the IC50 is 3.4 nM in experiment [1] (read-out: IC50); 64 nM in experiment [2]; 110 nM in experiment [3]; 330 nM in [4]; 230 nM in experiment [5]; 300 nM in experiment [6]. The IC50 in experiment [7] came out at 160 nM; in experiment [8], 13 nM; in experiment [9] it was 6 nM.

With `CC(C)CN(C[C@@H](O)[C@H](Cc1ccccc1)NC(=O)O[C@H]1CCOC1)S(=O)(=O)c1ccc(N)cc1`, the IC50 in [2] amounted to 290 nM; in [3], 300 nM; in [4], 430 nM; in [5] it was 320 nM; in [6], 340 nM; in experiment [7] it was 230 nM. Further, the values for the IC50 in experiment [8] and in [9] were 100 nM and 33 nM, respectively.

`COc1ccc(S(=O)(=O)N(CC(C)C)C[C@@H](O)[C@H](Cc2ccccc2)NC(=O)OC2COCCN(C)CCOC2)cc1` displayed a Ki at Protease of 19 nM. In experiment [1] (read-out: IC50), the IC50 was greater than 1000 nM.

With `COc1ccc(S(=O)(=O)N(CC(C)C)C[C@@H](O)[C@H](Cc2ccccc2)NC(=O)O[C@H]2CCCOCOC2)cc1`, the Ki at Protease was found to be 0.15 nM.

Take `CC(C)c1nc(CN(C)C(=O)N[C@H](C(=O)N[C@@H](Cc2ccccc2)C[C@H](O)[C@H](Cc2ccccc2)NC(=O)OCc2cncs2)C(C)C)cs1` [RITONAVIR]: the IC50 in experiment [2], in experiment [3], in [4], in experiment [5], in [6] and in experiment [7] was greater than 1000 nM each time. Besides, the IC50 in [8] was greater than 1000 nM; in [9], 34 nM.

`COc1ccc(S(=O)(=O)N(CC(C)C)C[C@@H](O)[C@H](Cc2ccccc2)NC(=O)O[C@H]2CCCOCC2)cc1`: the Ki at Protease is 0.74 nM.

`COc1ccc(S(=O)(=O)N(CC(C)C)C[C@@H](O)[C@H](Cc2ccccc2)NC(=O)OC2COCCOCCOCCOC2)cc1` displayed a Ki at Protease of 33 nM.

In turn, `COc1ccc(S(=O)(=O)N(CC(C)C)C[C@@H](O)[C@H](Cc2ccccc2)NC(=O)OC2COCCS(=O)(=O)CCOC2)cc1` registered a Ki at Protease of 1.9 nM. Moreover, in experiment [1] (read-out: IC50), the IC50 was greater than 1000 nM.

On to `COc1ccc(S(=O)(=O)N(CC(C)C)C[C@@H](O)[C@H](Cc2ccccc2)NC(=O)O[C@@H]2CCOCOC2)cc1`, for which the IC50 in experiment [1] (read-out: IC50) worked out at 4.9 nM; in experiment [2] it was 220 nM; in [3], 250 nM; in [4] it was 500 nM; in [5] it was 340 nM; in experiment [6], 360 nM. In addition, the IC50 in [7] is 210 nM; in experiment [8] it was 20 nM; in experiment [9], 20 nM.

Regarding `COc1ccc(S(=O)(=O)N(CC(C)C)C[C@@H](O)[C@H](Cc2ccccc2)NC(=O)O[C@H]2CO[C@H]3OCC[C@H]32)cc1`, in [1] (setting [10]), the IC50 was found to be 1.2 nM.

Turning to `COc1ccc(S(=O)(=O)N(CC(C)C)C[C@@H](O)[C@H](Cc2ccccc2)NC(=O)O[C@H]2CCOCOC2)cc1`, on Protease, the Ki came out at 0.16 nM. In addition, in [1] (read-out: IC50), the IC50 turned out to be 30 nM.

On to `CC(C)(C)NC(=O)[C@@H]1CN(Cc2cccnc2)CCN1C[C@@H](O)C[C@@H](Cc1ccccc1)C(=O)N[C@H]1c2ccccc2C[C@H]1O`, for which the IC50 in experiment [2] was greater than 1000 nM; in [3], greater than 1000 nM; in experiment [4], greater than 1000 nM; in experiment [5] it was greater than 1000 nM; in [6], 290 nM; in experiment [7], greater than 1000 nM. The IC50 is greater than 1000 nM in experiment [8] and 26 nM in [9].

At Protease, `COc1ccc(S(=O)(=O)N(CC(C)C)C[C@@H](O)[C@H](Cc2ccccc2)NC(=O)O[C@@H]2CCCOCOC2)cc1` registered a Ki of 0.16 nM.

As for `CC(C)CN(C[C@@H](O)[C@H](Cc1ccccc1)NC(=O)O[C@H]1CO[C@H]2OCC[C@H]21)S(=O)(=O)c1ccc(N)cc1`, the IC50 in [1] (setting [10]) is 1.6 nM; in experiment [2] it was 4 nM; in experiment [5], 26 nM; in experiment [8] it was 3 nM; in experiment [9] it was 3.5 nM.

What is called Ki is a dissociation constant, usually derived from enzyme kinetics or from competition with a known ligand.

The values above are taken from ChEMBL document CHEMBL1140100, “Flexible cyclic ethers/polyethers as novel P2-ligands for HIV-1 protease inhibitors: design, synthesis, biological evaluation, and protein-ligand X-ray studies” (J Med Chem, 2008).
